Sampled rows, rich in hits. Any-hit rate of the full collection: about 1.9%.
MBD2 DNA inh – inhibitors of human MBD2 binding to methylated oligonucleotide; Q9UBB5; TR-FRET; inhibition, % at 4.4 µM; 370,000 compounds, 0.31% hits; AID 686964; in the data active = inhibition above about 13%
LEDGF integ inh – blocks HIV-1 LEDGF/p75-dependent DNA integration; TR-FRET IN-LEDGF/p75 DNA integration, Eu/Cy5; inhibition, % at 3.7 µM; 370,000 compounds, 0.64% hits;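 active = inhibition above the screen-wide mean plus 3 SD, cut at about 13% in these data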;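 also: signal is the Cy5 over europium emission ratio at 671 and 618 nm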
TDP2 absorb – blocks human TDP2 phosphodiesterase activity | recombinant TDP2, T5PNP hydrolysis, p-nitrophenol absorbance 415 nm | inhibition, % at 12.8 µM | 370,000 compounds, 0.34% hits;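 active = inhibition above the mean of all tested compounds plus 3 SD, set per campaign, cut at about 25% in these data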
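Assay system: Recombinant human TDP2 | Quantity: 120 nM TDP2 per well | Incubation: 2 h at 37 °C | Signal: Epi absorbance | Evaluation: Percent inhibition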
Rin1-Abl PPI inh – inhibitors of human Rin1-Abl protein interaction. TR-FRET Rin1/Abl binding, biochemical. 360,000 compounds, 0.4% hits. inhibition, % at 7.35 µM. P00519+Q13671; in the data active = inhibition above about 5%, passing the limit was not always enough
UHRF1 binding – human UHRF1 methylated DNA binding inhibitors | inhibition, % at 4.4 µM | UHRF1 binding to methylated oligo, TR-FRET | 370,000 compounds, 0.75% hits | AID 687016 | Q96T88; in the data active = inhibition above about 21%;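 also: UHRF1 SRA domain binding a hemimethylated CpG hairpin DNA probe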
Each line names hits and unclear results; the compound was inactive in the other large screens.

CC(C)C(=O)OCCCN1CCC2(CCC(c3ccccc3)CC2)C1=O (configuration not stated)	none (no result: Rin1-Abl PPI inh)
CC(OC(=O)Cc1c[nH]c2ccccc12)C(=O)NC1CCCCC1C (configuration not stated)	UHRF1 binding 23.0
CCN(CC(=O)Nc1ccc(NC(C)=O)cc1)C(=O)c1ccc(N(C)S(=O)(=O)c2ccc(C)cc2)cc1	UHRF1 binding 42
NC(=O)C1CC(=O)N(c2ccc(OCc3c(Cl)cccc3Cl)cc2)C1 (configuration not stated)	UHRF1 binding 23
Cn1c(=O)c(=O)n(C)c2cc(S(=O)(=O)N3CCN(c4ccccc4Cl)CC3)ccc21	none (no result: Rin1-Abl PPI inh)
C/C(Cn1cnc([N+](=O)[O-])n1)=N/NC(=O)COc1ccccc1Cl	UHRF1 binding 24.4
COc1ccc(CN2C[C@]3(C=C4CCCCC4n4c(=O)n(-c5ccccc5)c(=O)n43)N=C2NC(=O)c2ccccc2)c(OC)c1 (some centres not stated)	none (no result: Rin1-Abl PPI inh)
COCCNC(=O)C1CCCN(C(=O)c2cc(C(C)(C)C)nn2C)CC1 (configuration not stated)	UHRF1 binding 25.0
CCN(CC)C(=O)[C@H]1C[C@H](CC(=O)NCCc2ccccn2)C(=O)N2CCc3c([nH]c4cc(CCC(=O)N(C)C)ccc34)[C@]12C	UHRF1 binding 21
CCCN1CCc2c(sc(NC(=S)NC(=O)c3ccccc3)c2C#N)C1	MBD2 DNA inh 15.2
COc1c(C)cccc1C(=O)Nc1ccc(N2CCN(C(=O)c3ccccc3C)CC2)cc1	UHRF1 binding 27
O=C(c1ccccc1)c1ccc2c(c1)OCCCO2	none
CSCCC(NC(=O)c1ccccc1)C(=O)OCC(=O)NCc1ccco1 (configuration not stated)	UHRF1 binding 26.7
COCCNC(=O)C1Nc2ccc(C(F)(F)F)cc2C2C=CCC12 (configuration not stated)	none
O=C(O)C1CSC(c2ccncc2)N1 (configuration not stated)	none (no result: MBD2 DNA inh, LEDGF integ inh, TDP2 absorb, UHRF1 binding)
O=C(Cn1cc(SCc2ccccc2Cl)c2ccccc21)N1CCOCC1	UHRF1 binding 24.0
COc1ccc(Cc2nnc(NC(=O)C3CC(=O)N(c4ccc(OC)cc4)C3)s2)cc1 (configuration not stated)	none
Cn1c2c(c(=O)n(C)c1=O)C(c1ccc(C(F)(F)F)cc1)CC(=O)N2 (configuration not stated)	UHRF1 binding 31.0
Cn1cccc1Cc1nnc(SCC(=O)N2CCOCC2)n1CCc1ccccc1	none
Cc1cccc(C)c1NC(=O)CN(C1CCCCC1)S(C)(=O)=O	UHRF1 binding 27.9
C/C=C(\C)C(=O)OC1CC(C)(C)C[C@H]2C3=CC[C@@H]4[C@@]5(C)CCC(O[C@@H]6O[C@@H](C(=O)O)[C@@H](O)C(O[C@@H]7OC[C@H](O)[C@@H](O)[C@@H]7O[C@@H]7OC(CO)C(O)[C@@H](O)[C@@H]7O)C6O[C@@H]6OC(CO)C(O)C(O)C6O)[C@@](C)(CO)[C@@H]5CC[C@]4(C)[C@]3(C)CC(O)[C@@]12CO (some centres not stated)	LEDGF integ inh 26.2
CCOC(=O)[C@@]12CCCC3=C1N(CCC3)C(=O)[C@H]2CC(=O)NCc1ccc(OC)c(OC)c1	none (no result: Rin1-Abl PPI inh)
CCOc1ccc(S(=O)(=O)Nc2cccc(C(=O)N(C)CC(=O)Nc3ccc(OC)cc3)c2)cc1	LEDGF integ inh 44
COC(=O)C1CN(Cc2ccc(F)cc2)CCS(=O)(=O)N1Cc1ccccc1 (configuration not stated)	none (no result: Rin1-Abl PPI inh)
O=C(OCCN1CCN(C2CN(Cc3cn(Cc4ccccc4Cl)nn3)S(=O)(=O)C2)CC1)c1cccs1 (configuration not stated)	none (no result: Rin1-Abl PPI inh)
CC(C)CNC(=O)OCc1cn(Cc2ccccc2C(F)(F)F)nn1	none (no result: Rin1-Abl PPI inh)
CN(CCO)c1ccc2c(c1)Oc1ccccc1CN(Cc1cn(Cc3cccc(C(F)(F)F)c3)nn1)S2(=O)=O	none (no result: Rin1-Abl PPI inh)
O=C(O)C1CSC(c2ccco2)N1 (configuration not stated)	MBD2 DNA inh 33.8, LEDGF integ inh 48.3, UHRF1 binding 64.9
C/C(Cn1cnc([N+](=O)[O-])n1)=N\NC(=O)c1ccccc1O	none
Cc1cc(-c2ccccc2)c2c(=O)[nH][nH]c2n1	UHRF1 binding 49
CCOC(=O)Cc1nc(N2CCN(CCN)CC2)c2c(C)c(C(=O)OCC)sc2n1	none (no result: Rin1-Abl PPI inh)
CSc1nc(-c2ccc(Cl)cc2)nn1S(=O)(=O)c1ccccc1	UHRF1 binding 21
Cc1ccccc1CN1CCCCC(NC(=O)c2cccc(F)c2)C1=O (configuration not stated)	none (no result: Rin1-Abl PPI inh)
CC1(C)CC[C@]2(C(=O)O[C@@H]3OC(CO)[C@@H](O)[C@H](O)[C@H]3O)CC[C@]3(C)C(=CCC4[C@@]5(C)CC[C@H](O[C@@H]6OC(C(=O)O)[C@@H](O)[C@H](O)[C@H]6O)C(C)(C)C5CC[C@]43C)[C@@H]2C1 (some centres not stated)	LEDGF integ inh 16.0
Cc1ccc(COC(=O)c2cccc(S(=O)(=O)N3CCCCCC3)c2)cc1	UHRF1 binding 25
COc1ccc(S(=O)(=O)Cc2ccc(C(=O)O)o2)cc1	none
O=C(Nc1ccc(C(=O)N2CCCC2)cc1)C1CCC1	UHRF1 binding 23
O=C(Nc1ccc2cn[nH]c2c1)c1c(Cl)cccc1Cl	UHRF1 binding 22.1
COc1ccc(C)cc1NC(=O)C(Sc1nncn1C)c1ccccc1 (configuration not stated)	UHRF1 binding 24
Cn1c2nc(=O)n(-c3ccccc3)c(=O)c-2nc2c1CCCC2	Rin1-Abl PPI inh 9.1 (no result: MBD2 DNA inh, LEDGF integ inh, TDP2 absorb, UHRF1 binding)
CC(=O)N1CC=CC1(C)C(=O)O (configuration not stated)	UHRF1 binding 31
COc1cc(S(=O)(=O)N(Cc2cccnc2)Cc2cccc(OC)c2OC)ccc1-n1cnnn1	UHRF1 binding 23
C#CCN1C(=O)S/C(=C\c2ccc(-c3ccc(Cl)c(C(=O)O)c3)o2)C1=O	none
O=C(Cn1c(=O)oc2cc(S(=O)(=O)N3CCCCC3)ccc21)N1CCCCC1	UHRF1 binding 51.6
CCCCCCCCN1CCS(=O)(=O)N(Cc2ccc(C)cc2)C(C(=O)OC)C1 (configuration not stated)	none (no result: Rin1-Abl PPI inh)
CCOC(=O)CCC(NC(=O)CC(=O)NC(CCC(=O)OCC)C(=O)OCC)C(=O)OCC (configuration not stated)	UHRF1 binding 35.8
O=C(O)CCNc1cc(N2CCN(C(=O)c3ccco3)CC2)c2noc3c2c1C(=O)c1ccccc1-3	TDP2 absorb 38.0
COc1ccc(C(C)c2cn(C)c3ccccc23)cc1 (configuration not stated)	none (no result: Rin1-Abl PPI inh)
COc1ccc(-c2nnc(SC)nc2-c2ccc(OC)c([N+](=O)[O-])c2)cc1[N+](=O)[O-]	UHRF1 binding 23.6
CCCCC#CC(CC)NCc1ccc(OC)cc1OC (configuration not stated)	none (no result: Rin1-Abl PPI inh)
CCCC1CCC2(CCCN2CCOC(=O)Nc2cccc(Cl)c2)CC1 (configuration not stated)	none (no result: Rin1-Abl PPI inh)
Cc1[nH]nc2c1C(c1ccc3c(c1)OCO3)C(C#N)=C(N)O2 (configuration not stated)	none
C[C@H]1[C@@H](NS(=O)(=O)c2ccccc2[N+](=O)[O-])CC[C@@]23CCCN2C(=O)CCC[C@@H]13	none (no result: Rin1-Abl PPI inh)
Nn1c(SCc2c(Cl)cccc2Cl)nnc1-c1n[nH]c2c1CCC2	none (no result: Rin1-Abl PPI inh)
O=[N+]([O-])c1cc(Br)cc(/C=N/n2cnnc2)c1O	UHRF1 binding 39.9
O=C1C=C(Nc2ccc(O)cc2)CC(c2ccco2)C1 (configuration not stated)	none
CSc1ccc(OC2CCCCC2NS(=O)(=O)c2ccccc2)cc1 (configuration not stated)	UHRF1 binding 98
Cc1onc(-c2c(Cl)cccc2Cl)c1C(=O)OCC(=O)c1ccccc1	UHRF1 binding 52.3
